Test results from paper PMC6976987 (Molecular Genetics and Metabolism Reports, 2020).
Like-named read-outs stand apart in the source and are kept apart here. Marks after values point to notes of the source that are not given here.

Key:
[1] = assay type: in vivo, human; details: human, plasma, oral; for Tmax: median (minimum, maximum); for AUC: AUC0-τ, 0 to 12 h
Method in brief: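 Open-label, fixed-sequence study in healthy CYP2D6 non-poor metabolizers. Oral test compound 84 mg, fasted: single dose Day 1, BID Days 2–8, then BID with a strong CYP3A/P-gp inhibitor 400 mg QD Days 9–15. Plasma sampled to 36 h Day 1, 12 h Day 8, 72 h Day 15, plus pre-dose samples. LC-MS/MS, LLOQ 0.2 ng/mL. Non-compartmental PK; ratios from log-transformed mixed-effects model with 90% CI.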

Safety assessments [2] = assay type: in vivo, human
Safety assessments [3] = assay type: in vivo, human; remark: listed apart in the source
Method in brief: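 Open-label study in healthy adults. Safety was monitored after a single dose (Day 1), during multiple doses alone (Days 2–8), and during co-dosing (Days 9–15 with the CYP3A/P-gp inhibitor; Days 9–18 with the CYP2D6 inhibitor). Measures: treatment-emergent AEs, clinical labs, vital signs, physical exams, 12-lead ECG, 12 h continuous telemetry. An AE counted as treatment-related if possibly, probably or definitely related to study drug.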

[4] = Eliglustat alone, pharmacokinetics across all three studies; assay type: in vivo, human
Method in brief: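 Test compound given orally to healthy adults as a single dose, then BID. Terminal half-life comes from single-dose plasma profiles by non-compartmental analysis. Plasma was protein-precipitated with acetonitrile containing a 13C internal standard, solid-phase extracted and measured by LC-MS/MS. Steady state was judged by graphical examination of pre-dose (trough) concentrations during repeated dosing.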

[5] = eliglustat 84 mg BID + ketoconazole 400 mg QD, Days 9 to 15, CYP2D6 EMs only (N = 31), mean (SD)
[6] = eliglustat 84 mg BID + ketoconazole 400 mg QD, Days 9 to 15, all (N = 33), mean (SD)
[7] = rifampin study (N = 25), whole study
[8] = rifampin study (N = 25), road traffic accident, unrelated to eliglustat or rifampin
[9] = concomitant dosing of eliglustat with paroxetine
[10] = concomitant dosing of eliglustat with paroxetine, Days 9 to 18, N = 35
[11] = multiple-dose eliglustat alone, Days 2 to 8, N = 36
[12] = paroxetine study (N = 36), whole study

With CCCCCCCC(=O)N[C@H](CN1CCCC1)[C@H](O)c1ccc2c(c1)OCCO2 [eliglustat] the AUC(0-inf) ([1]; 84 mg, AUC0-∞, eliglustat 84 mg single dose, Day 1, all (N = 34), mean (SD)) was 73.2 ng·h/mL, the Cmax ([1]; 84 mg, eliglustat 84 mg BID, Days 2 to 8, CYP2D6 EMs only (N = 31), mean (SD)) was 19.5 ng/mL and the Cmax ([1]; 84 mg, eliglustat 84 mg BID, Days 2 to 8, all (N = 33), mean (SD)) was 18.6 ng/mL. It also gave a Cmax ([1]; 84 mg, eliglustat 84 mg single dose, Day 1, CYP2D6 EMs only (N = 34), mean (SD)) of 10.3 ng/mL, a Cmax ([1]; 84 mg, eliglustat 84 mg single dose, Day 1, all (N = 36), mean (SD)) of 9.87 ng/mL and a Tmax ([1]; 84 mg, eliglustat 84 mg BID, Days 2 to 8, all (N = 33)) of 2 h. The Tmax ([1]; 84 mg, eliglustat 84 mg single dose, Day 1, all (N = 36)) was 1.6 h, the AUC [1, 5] was 501 ng·h/mL and the AUC [1, 6] was 474 ng·h/mL. For the same compound, the Cmax [1, 5] was 71 ng/mL, the Cmax [1, 6] was 67.2 ng/mL and the Tmax ([1]; eliglustat 84 mg BID + ketoconazole 400 mg QD, Days 9 to 15, all (N = 33)) was 2.3 h. For the same compound, the tolerability (Safety assessments [2]; administered alone and with rifampin) was “well tolerated”, the “subjects with moderate dizziness” value (Safety assessments [2]; after completing multiple doses of eliglustat alone) was 4.0% and the “subjects reporting an AE related to eliglustat” value (Safety assessments [2]; concomitant dosing with IV rifampin, Day 12, N = 25) was 4.0%. For the same compound, the “subjects reporting AEs related to eliglustat” value (Safety assessments [2]; concomitant dosing with oral rifampin, Days 13 to 17, N = 24) was 8.3%, the “subjects with moderate nausea, vomiting, and retching” value (Safety assessments [2]; during the multiple doses of eliglustat alone) was 4.0% and the “subjects reporting treatment-related AEs” value (Safety assessments [2]; following treatment with eliglustat alone, N = 25) was 20.0%. For the same compound, the “Any adverse event (AE), number of events” value (Safety assessments [2]; [7]) was 65 N, the “Any adverse event (AE), number of subjects” value (Safety assessments [2]; [7]) was 17 (68.0%) N (%) and the “Any treatment-related AE, number of events” value (Safety assessments [2]; [7]) was 39 N. The “Any treatment-related AE, number of subjects” value (Safety assessments [2]; [7]) was 11 (44.0%) N (%), the “Discontinuations due to AE, number of events” value (Safety assessments [2]; [8]) was 1 ^a N and the “Discontinuations due to AE, number of subjects” value (Safety assessments [2]; [8]) was 1 (4%) N (%). The “Serious AEs, number of events” value (Safety assessments [2]; [8]) was 1 ^a N, the “Serious AEs, number of subjects” value (Safety assessments [2]; [8]) was 1 (4%) N (%) and the “Severe AEs, number of events” value (Safety assessments [2]; [8]) was 1 ^a N. The “Severe AEs, number of subjects” value (Safety assessments [2]; [8]) was 1 (4%) N (%), the “subjects reporting moderate AEs that were treatment-related” value (Safety assessments [2]; rifampin study overall) was 12.0% and the tolerability (Safety assessments [3]; administered alone and with paroxetine) was “well tolerated”. The “subjects with application site dermatitis” value (Safety assessments [3]; [9]) was 31.4%, the “subjects with moderate treatment-related headache” value (Safety assessments [3]; [9]) was 11.4% and the “number of AEs” value (Safety assessments [3]; [10]) was 194 events. The “subjects with AEs” value (Safety assessments [3]; [10]) was 91.4%, the “subjects reporting AEs related to eliglustat” value (Safety assessments [3]; concomitant dosing with paroxetine, N = 35) was 65.7% and the “subjects reporting AEs possibly related to both eliglustat and paroxetine” value (Safety assessments [3]; concomitant dosing, N = 35) was 65.7%. For the same compound, the “subjects reporting treatment-related AEs” value (Safety assessments [3]; following a single dose of eliglustat, Day 1, N = 36) was 5.6%, the “subjects with moderate gastritis” value (Safety assessments [3]; following multiple-dose eliglustat) was 5.6% and the “subjects who discontinued treatment due to AEs” value (Safety assessments [3]; gastritis (eliglustat alone), dizziness and nausea, nausea and panic attack (concomitant dosing)) was 8.3%. The “subjects with moderate treatment-related headache” value (Safety assessments [3]; multiple-dose eliglustat) was 2.8%, the “number of AEs” value (Safety assessments [3]; [11]) was 31 events and the “subjects with AEs” value (Safety assessments [3]; [11]) was 41.7%. For the same compound, the “subjects reporting treatment-related AEs” value (Safety assessments [3]; multiple-dose eliglustat, Days 2 to 8, N = 36) was 27.8%, the “Any adverse event (AE), number of events” value (Safety assessments [3]; [12]) was 233 N and the “Any adverse event (AE), number of subjects” value (Safety assessments [3]; [12]) was 33 (91.7%) N (%). The “Any treatment-related AE, number of events” value (Safety assessments [3]; [12]) was 155 N, the “Any treatment-related AE, number of subjects” value (Safety assessments [3]; [12]) was 26 (72.2%) N (%) and the “Discontinuations due to AE, number of events” value (Safety assessments [3]; [12]) was 5 N. For the same compound, the “Discontinuations due to AE, number of subjects” value (Safety assessments [3]; [12]) was 3 (8.3%) N (%), the “Serious AEs, number of events” value (Safety assessments [3]; [12]) was 0 N and the “Serious AEs, number of subjects” value (Safety assessments [3]; [12]) was 0 (0.0%) N (%). The “Severe AEs, number of events” value (Safety assessments [3]; [12]) was 0 N, the “Severe AEs, number of subjects” value (Safety assessments [3]; [12]) was 0 (0.0%) N (%) and the half-life ([4]; human, plasma, oral) was 4.2 to 5.11 h. The time to steady-state ([4]; repeated doses of eliglustat, graphical examination of Ctrough values) was “approximately 4 days”.
